Key:
SK-N-MC [1] = test: Antiproliferative activity against human SK-N-MC cells measured after 72 hrs at 37 degC by MTT assay; type: functional, cell-based
How it was run: (§1)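 Cells seeded and left to attach 24 h, then exposed to control medium or chelator for 72 h at 37 °C; proliferation read by MTT assay.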

MRC5 = test: Antiproliferative activity against human MRC5 cells measured after 72 hrs at 37 degC by MTT assay; type: functional, cell-based; conditions: MRC5, 72 h; how it was run: as §1
SK-N-MC [2] = test: Induction of cellular iron mobility in human SK-N-MC cells assessed as iron release at 25 uM for 3 hrs at 37 degC; type: functional
How it was run: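 Cells prelabeled with 59Fe-transferrin (0.75 µM) 3 h at 37 °C, washed four times with ice-cold PBS, then given control medium or chelator (25 µM) 3 h at 37 °C; released 59Fe expressed as % of intracellular 59Fe. Mean ± SD, three experiments, triplicate determinations.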

SK-N-MC [3] = test: Inhibition of cellular iron uptake in human SK-N-MC cells assessed as iron uptake at 25 uM for 3 hrs at 37 degC relative to control; type: functional; design: scale not given: the % may be the effect or the level left
How it was run: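 59Fe-transferrin (0.75 µM) given to cells 3 h at 37 °C with or without chelator (25 µM); washed four times on ice, internalized 59Fe measured and expressed as % of control. Mean ± SD of three experiments with three determinations each.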

IC50 (SK-N-MC [1]) [µM] | SMILES | IC50 (MRC5) [µM] | Activity (SK-N-MC [2]) [%] | Activity (SK-N-MC [3]) [%]
> 6.25 | Cc1cccc(/C(=N\NC(N)=S)c2ccccc2)n1 | > 6.25 | 9 | 14
5.32 | CNC(=S)N/N=C(/c1ccccc1)c1cccc(C)n1 | > 6.25 | 9 | 14
0.88 | CCNC(=S)N/N=C(/c1ccccc1)c1cccc(C)n1 | > 6.25 | 9 | 14
> 6.25 | C=CCNC(=S)N/N=C(/c1ccccc1)c1cccc(C)n1 | > 6.25 | 9 | 14
0.009 | Cc1cccc(/C(=N\NC(=S)N(C)C)c2ccccc2)n1 | 0.021 | 9 | 14
2.8 | Cc1cccc(/C(=N\NC(=S)Nc2ccccc2)c2ccccc2)n1 | > 6.25 | 9 | 58
> 6.25 | C=CCNC(=S)N/N=C(/c1ccc(OC)c(OC)c1)c1cccc(C)n1 | > 6.25 | 21 | 14
> 6.25 | CCNC(=S)N/N=C(/c1ccc(OC)cc1)c1cccc(C)n1 | > 6.25 | 15 | 14
> 6.25 | C=CCNC(=S)N/N=C(/c1ccc(OC)cc1)c1cccc(C)n1 | > 6.25 | 15 | 14
1.75 | COc1ccc(/C(=N/NC(=S)Nc2ccccc2)c2cccc(C)n2)cc1 | 3.81 | 15 | 58

The next lines start with the molecule.

SMILES | IC50 (SK-N-MC [1]) [µM] | IC50 (MRC5) [µM] | Activity (SK-N-MC [2]) [%] | Activity (SK-N-MC [3]) [%]
COc1ccc(/C(=N/NC(N)=S)c2cccc(C)n2)cc1OC | > 6.25 | > 6.25 | 21 | 14
CNC(=S)N/N=C(/c1ccc(OC)c(OC)c1)c1cccc(C)n1 | > 6.25 | > 6.25 | 21 | 14
CCNC(=S)N/N=C(/c1ccc(OC)c(OC)c1)c1cccc(C)n1 | > 6.25 | > 6.25 | 21 | 14
COc1ccc(/C(=N/NC(=S)N(C)C)c2cccc(C)n2)cc1OC | 2.48 | > 6.25 | 41 | 14
COc1ccc(/C(=N/NC(=S)Nc2ccccc2)c2cccc(C)n2)cc1OC | 0.62 | 2.11 | 21 | 58
COc1ccc(/C(=N/NC(N)=S)c2cccc(C)n2)cc1 | > 6.25 | > 6.25 | 15 | 14
CNC(=S)N/N=C(/c1ccc(OC)cc1)c1cccc(C)n1 | > 6.25 | > 6.25 | 42 | 22
COc1ccc(/C(=N/NC(=S)N(C)C)c2cccc(C)n2)cc1 | 2.2 | > 6.25 | 15 | 14
CN(C)C(=S)NN=C(c1ccccn1)c1ccccn1 |  |  |  | 5
CC(=O)N(O)CCCCCNC(=O)CCC(=O)N(O)CCCCCNC(=O)CCC(=O)N(O)CCCCCN [DEFEROXAMINE] | 21.6 |  |  | 80

From ChEMBL document CHEMBL2331246, “Synthesis and biological evaluation of substituted 2-benzoylpyridine thiosemicarbazones: novel structure-activity relationships underpinning their anti-proliferative and chelation efficacy” (Bioorg Med Chem Lett, 2013)
